{"data": "Measurements gathered from unrelated publications", "target": "Tyrosine-protein kinase FRK (FRK, Homo sapiens, UniProt P42685)", "note": "Compare with care: the assays were run in different laboratories."}
{"Structure (SMILES)": "COc1cnc(Nc2cccc(S(N)(=O)=O)c2)nc1N1CCN(c2ccccc2)CC1", "read-out": "binding", "technique": "competition with immobilised ligand", "concentration": "1 µM", "remaining binding [%]": 100}
{"Structure (SMILES)": "Nc1c(C(=O)NCc2ccc(C(=O)NCCCC3CCCCC3)cc2)cnn1-c1ccccc1", "read-out": "cell-free assay", "technique": "competition with immobilised ligand", "concentration": "0.1 µM", "remaining binding [%]": 100}
{"Structure (SMILES)": "Cc1cnc(Nc2ccc(C(=O)N3CCC(N4CCCC4)CC3)cc2)nc1-c1cc2ccccc2s1", "read-out": "binding", "technique": "competition with immobilised ligand", "concentration": "1 µM", "remaining binding [%]": 76}
{"Structure (SMILES)": "CN(C)c1ncc(F)c(-c2cnn3ncccc23)n1", "read-out": "binding", "technique": "competition with immobilised ligand", "concentration": "1 µM", "remaining binding [%]": 100}
{"Structure (SMILES)": "C=CC(=O)N1CCC(C(=O)NCC(=O)N2CCN(c3nc(-c4cnc(N)nc4C(F)F)nc(N4CCOCC4)n3)CC2)CC1", "read-out": "binding", "technique": "competition with immobilised ligand", "concentration": "1 µM", "remaining binding [%]": 100}
{"Structure (SMILES)": "O=C(Nc1c[nH]nc1C(=O)NC1CCNCC1)c1cc(F)cc(F)c1", "read-out": "binding", "technique": "competition with immobilised ligand", "concentration": "1 µM", "remaining binding [%]": 82}
{"Structure (SMILES)": "CCN1CCN(Cc2ccc(C(=O)Nc3ccc(C)c(Oc4ccc5c(c4)CC(=O)N5)c3)cc2C(F)(F)F)CC1", "read-out": "binding", "technique": "competition with immobilised ligand", "concentration": "1 µM", "remaining binding [%]": 13}
{"Structure (SMILES)": "O=C(c1ccc(Nc2nccc(-c3cc4ccccc4s3)n2)cc1)N1CCC(N2CCCC2)CC1", "read-out": "binding", "technique": "competition with immobilised ligand", "concentration": "1 µM", "remaining binding [%]": 83}
{"Structure (SMILES)": "CN1CCN(c2cnc3c(C4CCN(C(=O)c5ccc(OC(F)(F)F)cc5N)CC4)ncnc3c2)CC1", "read-out": "cell-free assay", "technique": "competition with immobilised ligand", "concentration": "1 µM", "remaining binding [%]": 100}
{"Structure (SMILES)": "C[C@@H]1CCN(c2nccc(-c3cnn4ncccc34)n2)C1", "read-out": "binding", "concentration": "1 µM", "remaining binding [%]": 100}
{"Structure (SMILES)": "COc1cnc(Nc2cccc(S(N)(=O)=O)c2)nc1N1CCN(c2ccccc2)C(=O)C1", "read-out": "binding", "technique": "competition with immobilised ligand", "concentration": "1 µM", "remaining binding [%]": 100}
{"Structure (SMILES)": "F[C@@H]1CCN(c2nccc(-c3cnn4ncccc34)n2)C1", "read-out": "binding", "concentration": "1 µM", "remaining binding [%]": 88}
{"Structure (SMILES)": "Nc1cnc(N2CCc3cc(S(=O)(=O)Nc4c(F)cc(Cl)cc4F)cc(N4CCCC4=O)c32)nc1", "read-out": "cell-free assay", "technique": "competition with immobilised ligand", "concentration": "1 µM", "remaining binding [%]": 62}
{"Structure (SMILES)": "CN(c1nccc(-c2cnn3ncccc23)n1)C1CC1", "read-out": "binding", "concentration": "1 µM", "remaining binding [%]": 85}
{"Structure (SMILES)": "O=C(c1ccc(Nc2ncc(Cl)c(-c3ccc(Cl)s3)n2)cc1)N1CCC(N2CCCC2)CC1", "read-out": "binding", "technique": "competition with immobilised ligand", "concentration": "1 µM", "remaining binding [%]": 97}
{"Structure (SMILES)": "O=C(Nc1ccc(Oc2ccc(F)cc2)cc1)N1CCc2ncccc2[C@H]1c1ccc(F)cc1", "read-out": "cell-free assay", "technique": "competition with immobilised ligand", "concentration": "1 µM", "remaining binding [%]": 93}
{"Structure (SMILES)": "N[C@H]1CCN(c2nccc(-c3cnn4ncccc34)n2)C1", "read-out": "binding", "technique": "competition with immobilised ligand", "concentration": "1 µM", "remaining binding [%]": 100}
{"Structure (SMILES)": "c1cncc(-c2cccc(Nc3nccc(NC4CCCCC4)n3)c2)c1", "read-out": "binding", "technique": "competition with immobilised ligand", "concentration": "10 µM", "remaining binding [%]": 53}
{"Structure (SMILES)": "c1cnn2ncc(-c3ccnc(N4CCC45COC5)n3)c2c1", "read-out": "binding", "concentration": "1 µM", "remaining binding [%]": 82}
{"Structure (SMILES)": "CCCOc1ccc([C@H]2[C@H](C(=O)O)[C@@H](c3ccc4c(c3)OCO4)CN2CC(=O)Nc2c(CC)cccc2CC)cc1", "read-out": "cell-free assay", "technique": "competition with immobilised ligand", "concentration": "1 µM", "remaining binding [%]": 100}
{"Structure (SMILES)": "CC1CCCN1c1nccc(-c2cnn3ncccc23)n1 (stereo not shown)", "read-out": "binding", "technique": "competition with immobilised ligand", "concentration": "1 µM", "remaining binding [%]": 88}
{"Structure (SMILES)": "NS(=O)(=O)c1cc(NC(=O)C2(c3ccccc3Cl)CC2)ccc1Oc1cccc(Cl)c1", "read-out": "cell-free assay", "technique": "competition with immobilised ligand", "concentration": "1 µM", "remaining binding [%]": 99}
